Experimental data collected from several papers.
Each line is one published result; the experiments were not run side by side.
Target: MAP kinase-activated protein kinase 5 (MAPKAPK5, Homo sapiens, UniProt Q8IW41)
Sequence (Q8IW41 1-473, as in one of the studies): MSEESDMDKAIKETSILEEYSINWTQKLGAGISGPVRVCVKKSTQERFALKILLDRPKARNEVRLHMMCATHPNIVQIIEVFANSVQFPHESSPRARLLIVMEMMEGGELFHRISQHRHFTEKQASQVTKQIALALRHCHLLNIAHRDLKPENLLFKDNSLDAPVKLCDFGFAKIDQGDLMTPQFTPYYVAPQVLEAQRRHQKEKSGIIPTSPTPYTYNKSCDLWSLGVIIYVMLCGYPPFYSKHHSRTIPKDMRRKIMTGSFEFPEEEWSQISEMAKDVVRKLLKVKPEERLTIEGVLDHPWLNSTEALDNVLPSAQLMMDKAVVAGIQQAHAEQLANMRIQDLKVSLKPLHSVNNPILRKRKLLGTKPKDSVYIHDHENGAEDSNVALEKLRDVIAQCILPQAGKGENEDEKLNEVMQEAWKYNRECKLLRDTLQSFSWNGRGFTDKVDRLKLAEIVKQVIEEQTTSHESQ

Compound | assay | setting | remaining binding
CC1CCCN1c1nccc(-c2cnn3ncccc23)n1 (stereo not shown) | binding | 1 µM | 100%
CCS(=O)(=O)c1cc2cc(C[C@](O)(CC(C)(C)c3ccc(F)cc3C(N)=O)C(F)(F)F)[nH]c2cn1 | cell-free assay, competition with immobilised ligand | 1 µM | 93%
C[C@@H](c1ccc(-n2cnc3c(N)ncnc32)cc1)N1CCc2nn(C)c(Cc3ccccc3)c2C1=O | binding, competition with immobilised ligand | 0.1 µM | 76%
CNC(=O)[C@@H]1CC[C@@H](n2c(-c3ccc4cnccc4c3)nc3ccc(C(=O)NCc4cccc(C(N)=O)c4)cc32)C1 | binding, competition with immobilised ligand | 1 µM | 100%
Cc1cnn2ncc(-c3ccnc(N(C)C)n3)c2c1 | binding | 1 µM | 77%
C[C@H](c1ccnc(Nc2nc3ccc(-c4cc(N(C)C)ncn4)cc3[nH]2)c1)N1CCN(C(=O)CC(F)(F)F)CC1 | cell-free assay, competition with immobilised ligand | 0.1 µM | 86%
c1cncc(-c2cccc(Nc3nccc(NC4CCCCC4)n3)c2)c1 | binding, competition with immobilised ligand | 10 µM | 100%
CC(=O)Nc1c(C(C)=O)c(=O)n(C)c2nc(-c3ccc(Cl)cc3Cl)c(-c3ccc(Cl)cc3)cc12 | cell-free assay, competition with immobilised ligand | 1 µM | 100%
O=C(NCCCN1CCOCC1)c1ccc(Nc2nccc(-c3cc4ccccc4s3)n2)cc1 | binding, competition with immobilised ligand | 1 µM | 82%
O=C(Nc1c[nH]nc1C(=O)NC1CCNCC1)c1cc(F)cc(F)c1 | binding, competition with immobilised ligand | 1 µM | 94%
O=C(c1ccc(Nc2ncc(Cl)c(-c3ccc(Cl)s3)n2)cc1)N1CCC(N2CCCC2)CC1 | binding, competition with immobilised ligand | 1 µM | 100%
CN(c1nccc(-c2cnn3ncccc23)n1)C1CC1 | binding | 1 µM | 99%
O=C(c1ccc(Nc2ncc(Cl)c(-c3cc4ccccc4s3)n2)cc1)N1CCC(N2CCCC2)CC1 | binding, competition with immobilised ligand | 1 µM | 80%
C[C@H]1CCN(c2nccc(-c3cnn4ncccc34)n2)C1 | binding | 1 µM | 69%
COc1ncc2cc3ccccc3nc2c1C#N | cell-free assay, competition with immobilised ligand | 5 µM | 83%
CS(=O)(=O)c1cc(C2(NC(=O)c3cncc4c3cnn4-c3ccc(F)cc3)CC2)ccn1 | cell-free assay, competition with immobilised ligand | 1 µM | 87%
FC(F)(F)Oc1cccc(-c2cnc3ccc(-c4ccncc4)nn23)c1 | cell-free assay, competition with immobilised ligand | 5 µM | 71%
N[C@@H]1CCN(c2nccc(-c3cnn4ncccc34)n2)C1 | binding | 1 µM | 100%
CSc1cccnc1N1CCN(Cc2nc3ccccc3[nH]2)CC1 | cell-free assay, competition with immobilised ligand | 1 µM | 84%
